Screening results deposited in PubChem by several laboratories.
Shown are actives, neighbours in structure and some others; about 0.99% of the full set was active somewhere.
MT1-MMP act inh: blockers of MT1-MMP proenzyme processing, primary screen, HT1080 RFP-PRO-GFP cells, GFP/RFP fluorescence; AID 651647, 2012; GFP/RFP ratio change, % at 20 µM; GFP/RFP ratio fluorescence, overnight; percent of plate control window, DMSO zero; 360,000 tested, 0.061% active;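 active = GFP/RFP ratio change of at least 30% with cell ATP level not reduced by more than half and red fluorescence within 50% of control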
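Material: RFP-PRO-GFP reporter HT1080 cells. Dosing: single-point 20 µM compound, 1% DMSO. Controls: DMSO and RFP-L50D-GFP cell wells. Timing: cells overnight before dosing, compound overnight, 37 °C, 5% CO2. Measure: GFP/RFP fluorescence ratio.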
TLR4 MyD88 comp: inhibitors of TLR4-MyD88 association in cells, primary screen, cell-based, HeLa CL3-4, BLA complementation, FRET ratio. 200,000 tested, 0.18% active. inhibition, % at 8.4 µM. HeLa CL3-4 TLR4/MyD88 BLA complementation; in the data active = inhibition above about 25%;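 note: 0% = vehicle and 100% = reference inhibitor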
TLR9-MyD88 inh: inhibitors of TLR9-MyD88 association in cells, primary screen, cell-based, CHO, BLA complementation, fluorescence; Toll-like receptor 9 (Homo sapiens) + Myeloid differentiation primary response protein …; CCF4 FRET ratio; inhibition, % at 4.98 µM; 340,000 tested, 0.21% active; AID 504734, 2011;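 active = inhibition above the mean over all tested compounds plus 3 SD, cut at about 21% in these data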;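 note: 0% = DMSO only wells and 100% = clavulanate BLA inhibitor control wells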
SKN-1 block: suppressors of acrylamide-induced Pgst-4::GFP reporter in worms, primary screen, SKN-1 inhibitor project, whole organism, uHTS, GFP/RFP fluorescence ratio, strain VP596 | C. elegans VP596 Pgst-4::GFP/RFP ratio, 24 h | inhibition, % at 21.8 µM | 360,000 tested, 0.49% active | AID 624304, 2012;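 active = interference check ratio from 0.5 to 1.5 plus GFP to RFP signal ratio inhibition reaching or exceeding a fixed threshold, cut at about 30% in these data, passing the limit was not always enough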
NOD2 RIPK2 PPI: NOD2-RIPK2 binding disruptors in cells, primary screen, fluorescence, CHO cells, BLA complementation; Receptor-interacting serine/threonine-protein kinase 2 (Homo sapiens), O43353; 360,000 tested, 0.38% active; inhibition, % at 4.98 µM; CCF4 ratio; AID 624267, 2012; in the data active = inhibition above about 21%;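 note: 0% = vehicle only and 100% = reference blocker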
TLR4-MyD88 conf: TLR4-MyD88 association inhibitors, retest, confirmation, cell-based, HeLa CL3-4, BLA complementation, FRET ratio; 350 tested, 50% active; shares compounds with TLR4 MyD88 comp; CCF4 FRET ratio; AID 941, 2007; inhibition, % at 8.4 µM;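 active = mean inhibition across three repeat runs above about 25% carried over from the earlier screen, limit read from the data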;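 note: plate controls were DMSO only for no effect and clavulanic acid blocking BLA at full dose for full effect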
BLA inhibitor ct: counter-screen for TLR4-MyD88 inhibitors: beta-lactamase reporter inhibitors; AID 1237; HeLa BLA reporter, CCF4 FRET ratio; inhibition, % at 8.4 µM; shares compounds with TLR4 MyD88 comp; 350 tested, 63% active;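 active = mean inhibition over three repeats above about 26% taken from the earlier screen, limit read from the data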;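 note: HeLa cells stably expressing beta-lactamase reporter as counterscreen for TLR4-MyD88 inhibitors; 0% = DMSO and 100% = clavulanic acid full inhibition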
Starred values were filed as active, the others as inactive; x = no result given.

SMILES	MT1-MMP act inh	TLR4 MyD88 comp	TLR9-MyD88 inh	SKN-1 block	NOD2 RIPK2 PPI	TLR4-MyD88 conf	BLA inhibitor ct
CC(=O)c1sc2nc(-c3cccs3)cc(C(F)(F)F)c2c1N	-17	30*	8	19	-2	13	25
Clc1ccc(N=c2ssnc2Cl)nc1	0	0	8	-1	1	x	x
COc1ccc(C(=O)C(CCCCC(CN(C)C)C(=O)c2ccc(OC)cc2)CN(C)C)cc1 (stereo not drawn)	-4	17	5	-16	18	x	x
CCCCCCCn1c2c(c(=N)c3c1CCC3)CCCC2	-25	26*	7	-6	-7	21	26*
CCN(CC)c1ccc(/C=C(\C#N)c2nc(-c3cccs3)c(NC(C)=O)s2)cc1	x	28*	x	x	x	28*	51*
Cc1n[nH]c(C)c1NC(=O)c1cc([N+](=O)[O-])ccc1Cl	-1	27*	-8	2	2	-6	5
Cc1ccc(C)c(NS(=O)(=O)c2ccc(OCC(=O)NCc3ccco3)cc2)c1	-5	26*	3	-3	3	3	1
O=C(NC1CCCc2ccccc21)c1ccccc1OC(F)F (stereo not drawn)	-1	x	6	1	-8	x	x
Cn1c2c(c3ccccc31)CCN1CCC[C@]21c1ccccc1	-9	x	-11	-1	2	x	x
COc1ccc2nc(/C(C#N)=C\c3ccc(C(=O)O)cc3)[nH]c2c1	-21	27*	16	4	16	13	27*
CC(=O)NS(=O)(=O)c1ccc(NC(=S)NC(=O)COc2ccccc2C)cc1	6	34*	-1	4	-12	-13	7
CNC(=O)c1sc(N2N=C3/C(=C/c4ccccc4)CCCC3C2c2ccccc2)nc1C (stereo not drawn)	-29	28*	9	11	8	24	54*
Cc1cc(C)c2cc(C#N)c(N3CCCN(C(=S)NCCCN(C)C)CC3)nc2c1	-1	x	-6	9	-1	x	x
C1=C(CCNc2nnnn2-c2ccccc2)CCCC1	2	-12	9	-1	3	x	x
O=C1N=c2ccccc2=C1c1sc(Nc2ccc(O)cc2)nc1O	9	27*	-6	6	-3	2	6
CCCCCCn1c2c(c(=N)c3c1CCC3)CCC2	-14	27*	1	3	1	7	24
Cc1noc(C)c1COC(=O)c1cnc(Cl)c(Cl)c1	-1	26*	-2	-4	-9	19	5
Cc1ccc(S(=O)(=O)Nc2ccccc2-c2ccccc2NS(=O)(=O)c2ccc(C)cc2)cc1	1	4	3	-5	-1	x	x
Cn1c(CCC(=O)Nc2cc(S(C)(=O)=O)ccc2Cl)nc2cc(S(=O)(=O)N3CCOCC3)ccc21	0	x	-1	10	-18	x	x
CN(C)c1ccc(/C=C/c2cc[n+](C)cc2)cc1	-67	26*	3	78	1	11	21
O=C(COC(=O)Cc1ccc(Cl)cc1)NC1CCCC1	-2	x	-6	2	11	x	x
CCC(=O)CN(Cc1cc(OC)ccc1OC)S(=O)(=O)c1ccccc1Br	0	x	-6	-1	-3	x	x
Cn1c(=O)c([N+](=O)[O-])c(-n2ccnc2)c2ccccc21	5	25*	4	-2	5	-5	-13
COc1ccc(NC(=O)CSc2ccc3c4c(cccc24)C(=O)c2ccccc2-3)cc1	-208	33*	-14	-2	7	24	14
O=C1c2ccccc2NC(c2ccc(-c3cccs3)o2)N1O (stereo not drawn)	1	x	5	-1	10	x	x
SMILES	MT1-MMP act inh	TLR4 MyD88 comp	TLR9-MyD88 inh	SKN-1 block	NOD2 RIPK2 PPI	TLR4-MyD88 conf	BLA inhibitor ct
Cc1ccc(COn2c(-c3ccc(Cl)cc3)nc3ccc([N+](=O)[O-])cc32)cc1	-4	-11	1	31	-4	x	x
CNC(=O)c1sc(N2N=C3/C(=C\c4ccccc4)CCCC3C2c2ccccc2)nc1C (stereo not drawn)	-13	x	-8	2	-1	x	x
CCCCC(CC)Cn1c2nc3ccccc3nc2c2c(=N)oc(C)nc21 (stereo not drawn)	x	48*	x	x	x	-6	-6
CCCCCCNC(=O)C(C#N)c1nc2ccccc2nc1N1CCCC1 (stereo not drawn)	-1	38*	5	-37	-15	29*	1
O=C(COC(=O)c1cc(-c2cccc3ccccc23)nc2ccccc12)NC1CCS(=O)(=O)C1 (stereo not drawn)	-13	-4	-2	44	-6	x	x
CN(CC(=O)Nc1cccc(F)c1)C(=O)CCc1nc2ccccc2c(=O)[nH]1	1	x	1	0	-12	x	x
O=S1(=O)c2c(F)cccc2O[C@@H](COCc2ccccc2)CN1CCc1ccc(F)cc1	-4	x	-14	5	-8	x	x
CN(C)c1ccc(C2CC(c3ccccc3)=Nc3nc(-c4ccccc4)cn32)cc1 (stereo not drawn)	x	25*	x	x	x	4	19
COc1ccc(N2CCN(CC(=O)Nc3ccc(C)cc3)CC2)cc1	1	x	6	1	6	x	x
O=C(Nc1ccc2oc(-c3cccnc3)nc2c1)c1ccc([N+](=O)[O-])o1	-3	30*	4	-6	0	16	8
CCc1nnc(NC(=O)CCC(=O)N2CCN(c3cccc(Cl)c3)CC2)s1	0	x	-8	-6	4	x	x
Cc1ccc(-c2nc3sc(C(N)=O)c(N)c3c3c2CCCC3)cc1	0	9	-2	-10	1	x	x
CCOC(=O)N1CCN(C(=O)Nc2ccccc2)CC1	6	2	-4	-8	1	x	x
COc1ccc(Br)cc1C(=O)N/N=C/c1ccc([N+](=O)[O-])cc1	-1	-12	-11	-3	0	x	x
CN(C)c1nc(C=C(C#N)C#N)c(Cl)n1-c1ccc(F)cc1	12	35*	7	9	2	27*	9
COc1ccc2c(Cn3cnc4cc([N+](=O)[O-])ccc4c3=O)cc(=O)oc2c1	4	x	6	-21	3	x	x
CN(C)C=Nc1c(Br)cc(Br)c2nonc12	-150	25*	6	26	-1	21	35*
